How the values were obtained:
[1] = molecular target: T1, Inhibitor of nuclear factor kappa-B kinase subunit beta (Homo sapiens, UniProt O14920); assay: Inhibition of recombinant IKKbeta (unknown origin) using ulight-IkappaomegaBalpha as substrate after 1 hr by LANCE ultra TR-FRET assay
T1 sequence (O14920 whole entry): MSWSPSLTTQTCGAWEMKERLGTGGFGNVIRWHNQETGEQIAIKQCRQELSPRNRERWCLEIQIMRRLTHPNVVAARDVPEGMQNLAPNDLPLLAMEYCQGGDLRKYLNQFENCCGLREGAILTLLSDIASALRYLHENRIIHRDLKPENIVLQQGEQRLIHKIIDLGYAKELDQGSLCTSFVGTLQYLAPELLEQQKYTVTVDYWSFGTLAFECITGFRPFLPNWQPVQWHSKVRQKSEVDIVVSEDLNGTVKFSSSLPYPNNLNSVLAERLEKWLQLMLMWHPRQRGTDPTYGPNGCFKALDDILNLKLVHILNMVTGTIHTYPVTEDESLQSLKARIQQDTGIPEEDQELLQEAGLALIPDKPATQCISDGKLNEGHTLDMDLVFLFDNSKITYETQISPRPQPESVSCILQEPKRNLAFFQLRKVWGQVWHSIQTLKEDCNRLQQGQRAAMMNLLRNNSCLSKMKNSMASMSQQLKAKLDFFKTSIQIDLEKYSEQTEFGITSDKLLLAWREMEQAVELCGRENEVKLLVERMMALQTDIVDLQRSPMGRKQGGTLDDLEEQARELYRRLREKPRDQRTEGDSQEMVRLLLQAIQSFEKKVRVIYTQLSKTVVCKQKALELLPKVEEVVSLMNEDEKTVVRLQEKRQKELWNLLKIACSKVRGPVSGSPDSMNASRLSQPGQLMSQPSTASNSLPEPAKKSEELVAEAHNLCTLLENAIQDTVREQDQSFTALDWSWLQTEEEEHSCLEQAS

[2] = Cytotoxicity against human Jurkat T cells assessed as cell viability after 24 hrs by CellTiter-Glo assay; assay type: functional, cell-based
Method in brief: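 Jurkat cells were seeded the day before treatment in RPMI with 0.5% FBS (10,000 cells/well). They were treated in triplicate across an 8-point dose series starting at 10 µM, with DMSO ≤0.1% as solvent control. ATP was measured by CellTiter-Glo luminescence after 24 h; a time-0 reading separated cytostatic from cytotoxic effects. IC50 was fitted from the curve.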

[3] = Cytotoxicity against human Jurkat T cells assessed as cell viability at 4 uM after 24 hrs by CellTiter-Glo assay relative to control; assay type: functional; conditions: read-out: Activity
Method in brief: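 Jurkat cells in 0.5% FBS RPMI were exposed to 4 µM compound or 0.1% DMSO for 24 h. Viability was read as ATP by CellTiter-Glo luminescence and expressed as percent of solvent control; below 60% counted as cell killing. Data: three experiments, triplicate.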

[4] = molecular target: T2, Inhibitor of nuclear factor kappa-B kinase subunit epsilon (Homo sapiens) (UniProt Q14164); assay: Inhibition of recombinant IKKepsilon (unknown origin) using ulight-rpS6 as substrate at 20 uM after 2 hrs by LANCE ultra TR-FRET assay relative to control
T2 sequence (whole entry): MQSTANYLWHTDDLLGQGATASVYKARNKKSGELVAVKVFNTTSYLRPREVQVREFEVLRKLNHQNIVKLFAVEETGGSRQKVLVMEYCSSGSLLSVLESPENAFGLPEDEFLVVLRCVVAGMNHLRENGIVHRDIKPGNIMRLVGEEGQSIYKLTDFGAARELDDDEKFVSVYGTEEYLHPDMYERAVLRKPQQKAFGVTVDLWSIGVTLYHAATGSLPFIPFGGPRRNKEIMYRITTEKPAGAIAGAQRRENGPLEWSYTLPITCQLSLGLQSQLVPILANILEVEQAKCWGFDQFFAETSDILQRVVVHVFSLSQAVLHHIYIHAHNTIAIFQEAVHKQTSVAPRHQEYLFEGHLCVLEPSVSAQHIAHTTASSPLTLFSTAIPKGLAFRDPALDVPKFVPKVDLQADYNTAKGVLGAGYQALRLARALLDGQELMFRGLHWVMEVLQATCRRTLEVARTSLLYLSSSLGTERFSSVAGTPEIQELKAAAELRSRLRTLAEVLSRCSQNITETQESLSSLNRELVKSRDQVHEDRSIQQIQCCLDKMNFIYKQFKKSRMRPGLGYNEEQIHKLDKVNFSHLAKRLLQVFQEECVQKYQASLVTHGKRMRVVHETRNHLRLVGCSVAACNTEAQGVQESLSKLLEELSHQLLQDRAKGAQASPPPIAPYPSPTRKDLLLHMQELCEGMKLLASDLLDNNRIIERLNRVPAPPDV

[5] = molecular target: T3, Retinoic acid receptor alpha (Homo sapiens) (UniProt P10276); assay: Agonist activity at Gal4-fused RARalpha (unknown origin) transfected in HEK293 cells assessed as induction of transcriptional activity at 4 uM after 6 hrs by luciferase/beta-galactosidase reporter gene assay relative to control; assay type: cell-based
T3 sequence (whole entry): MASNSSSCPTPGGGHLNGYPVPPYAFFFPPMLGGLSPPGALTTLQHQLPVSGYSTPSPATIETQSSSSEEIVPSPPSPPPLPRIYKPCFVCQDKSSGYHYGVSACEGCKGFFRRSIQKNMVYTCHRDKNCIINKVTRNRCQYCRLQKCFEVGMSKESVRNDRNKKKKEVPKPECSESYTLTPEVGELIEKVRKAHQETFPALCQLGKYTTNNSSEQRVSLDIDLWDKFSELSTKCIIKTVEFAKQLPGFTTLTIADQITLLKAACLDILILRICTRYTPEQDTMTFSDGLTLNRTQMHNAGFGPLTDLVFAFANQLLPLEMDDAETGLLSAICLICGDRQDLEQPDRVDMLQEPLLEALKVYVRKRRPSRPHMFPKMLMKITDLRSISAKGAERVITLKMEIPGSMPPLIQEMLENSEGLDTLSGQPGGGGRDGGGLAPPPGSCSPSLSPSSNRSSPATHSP
Method in brief: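 Gal4-RARα or Gal4-RXRα (10 ng) plus 2 ng β-galactosidase vector, calcium phosphate transfection into HEK-293 cells carrying a 5×UAS luciferase reporter. After 16 h, cells were washed and given 5% charcoal-treated FBS medium, then rested 2 h. Stimulation was with 4 µM compound or 0.1% DMSO; controls were 1 µM atRA (RARα) or 1 µM CD3254 (RXRα). Harvest was at 6 h (RARα) or 24 h (RXRα). Luciferase/β-gal ratio was expressed as fold over unstimulated cells. Data: 2 experiments, triplicate.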

IC50 [1] [µM]	inhibition [4] [%]	fold change (FC) [5]	SMILES	IC50 [2] [µM]	viability at 4 µM [3] [%]
4.75	41.5	–	Cc1cc(O)c(C23CC4CC(CC(C4)C2)C3)cc1-c1ccc2cc(C(=O)O)ccc2c1Cl	2.19	7.7
7.81	26.1	1.9	COc1nc(-c2ccc(C(=O)O)cc2)cnc1-c1ccc(O)c(C23CC4CC(CC(C4)C2)C3)c1	3.13	14.9
3.37	11.6	–	O=C(O)c1ccc(-c2cnc(-c3ccc(O)c(C45CC6CC(CC(C6)C4)C5)c3)s2)cc1	2.24	6
–	0	1.3	COCCOCOc1cc(C)c(-c2ccc(CC(=O)O)cc2Cl)cc1C12CC3CC(CC(C3)C1)C2	–	86.8
–	2.9	1.8	COCCOCOc1cc(C)c(-c2ccc(/C=C/C(=O)O)cc2Cl)cc1C12CC3CC(CC(C3)C1)C2	–	83.7
7.06	13.7	–	COCCOCOc1cc(C)c(-c2ccc3cc(C(=O)O)ccc3c2Cl)cc1C12CC3CC(CC(C3)C1)C2	5.62	33.1
4.78	0	–	Cc1cc(O)c(C23CC4CC(CC(C4)C2)C3)cc1-c1ncc(-c2ccc(C(=O)O)cc2)s1	4.4	39
–	5.9	0.8	COCCOCOc1cc(C)c(-c2ncc(/C=C/C(=O)O)nc2OC)cc1C12CC3CC(CC(C3)C1)C2	–	96.5
–	5.2	–	CC(=O)NCCCOc1cc(/C=C/C(=O)O)ccc1-c1cc(C23CC4CC(CC(C4)C2)C3)c(O)cc1C	2.61	28
–	7.8	–	COc1nc(/C=C/C(=O)O)cnc1-c1ccc(O)c(C23CC4CC(CC(C4)C2)C3)c1	5.01	60.9
–	8.5	–	Cc1cc(O)c(C23CC4CC(CC(C4)C2)C3)cc1-c1ccc(CC(=O)O)cc1Cl	3.98	45.8
–	9.4	1.1	COCCOCOc1ccc(-c2ncc(/C=C/C(=O)O)nc2OC)cc1C12CC3CC(CC(C3)C1)C2	–	94.9
–	0	1	Cc1cc(O)c(C23CC4CC(CC(C4)C2)C3)cc1-c1ncc(/C=C/C(=O)O)s1	–	92.3
–	14.3	1	COCCOCOc1ccc(-c2ncc(/C=C/C(=O)O)s2)cc1C12CC3CC(CC(C3)C1)C2	–	103
–	11.9	–	Cc1cc(O)c(C23CC4CC(CC(C4)C2)C3)cc1-c1ccc(/C=C/C(=O)O)cc1Cl	4.04	34.1
4.43	17	–	COCCOCOc1cc(C)c(-c2ncc(-c3ccc(C(=O)O)cc3)s2)cc1C12CC3CC(CC(C3)C1)C2	5.71	59.5
–	18.8	1.1	COCCOCOc1ccc(-c2ncc(-c3ccc(C(=O)O)cc3)nc2OC)cc1C12CC3CC(CC(C3)C1)C2	–	91.4
–	6.7	–	COc1nc(/C=C/C(=O)O)cnc1-c1cc(C23CC4CC(CC(C4)C2)C3)c(O)cc1C	5.38	70.9
–	0	1.1	O=C(O)/C=C/c1cnc(-c2ccc(O)c(C34CC5CC(CC(C5)C3)C4)c2)s1	–	92.9
5.16	25.3	1.2	COCCOCOc1ccc(-c2ncc(-c3ccc(C(=O)O)cc3)s2)cc1C12CC3CC(CC(C3)C1)C2	–	74.5
–	11.1	1.9	COCCOCOc1cc(C)c(-c2ncc(/C=C/C(=O)O)s2)cc1C12CC3CC(CC(C3)C1)C2	–	96.1
